Among the data in ChEMBL document CHEMBL3272089, “Synthesis and antitumor activity of dihydro-5-azacytidine, a hydrolytically stable analogue of 5-azacytidine” (J Med Chem, 1977) are ILS and Activity values, retold here.

The test system of assay [1] is L1210. Put plainly: Antitumor activity against mouse L1210 cells allografted in ip dosed mouse assessed as increase in life span at MNTD administered qd on day 1, 5 and 9 post tumor implantation relative to control. The class given is functional. Summed up:
(§1)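 L1210 implanted ip in mice. Compound given ip in 0.9% saline on the listed schedule across a dose-response range. % ILS reported at the highest nontoxic dose, or at the dose giving maximal ILS for active compounds. Test minus control body-weight change on day 5 at the highest nontoxic dose.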

For assay [2], the system named is L1210. Nature of the assay: Antitumor activity against mouse L1210 cells allografted in ip dosed mouse assessed as change in body weight at MNTD administered qd on day 1, 5 and 9 post tumor implantation measured on day 5 relative to control. The class given is functional. Summed up: (§2)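 Doses were given ip in 0.9% saline after ip L1210 implantation, as a dose–response series. The reading is the difference in average body weight change (g) between test (T) and control (C) groups, measured on day 5 at the highest nontoxic dose tested.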

Assay [3] deals with L1210. Nature of the assay: Cytotoxicity against mouse L1210 cells assessed as cessation of growth in presence of uridine. The class given is functional, cell-based.
Assay [4] relates to L1210. Put plainly: Cytotoxicity against mouse L1210 cells assessed as cessation of growth in presence of cytidine. The class given is functional, cell-based.
The subject of assay [5] is L1210. Nature of the assay: Cytotoxicity against mouse L1210 cells assessed as cessation of growth. The class given is functional, cell-based.
Assay [6] relates to L1210. Nature of the assay: Antitumor activity against mouse L1210 cells allografted in ip dosed mouse assessed as change in body weight at MNTD administered qd from day 1 to day 9 post tumor implantation measured on day 5 relative to control. The class given is functional. Put shortly:
as §2

Assay [7] has as its system L1210. Put plainly: Antitumor activity against mouse L1210 cells allografted in ip dosed mouse assessed as increase in life span at MNTD administered qd from day 1 to day 9 post tumor implantation relative to control. The class given is functional. Summed up:
as §1

Active and inactive are the calls of the source. The rule behind the calls is not given here.

By ILS is commonly meant how much longer treated animals lived than controls. Consider `NC1=NC(=O)N([C@@H]2O[C@H](CO)[C@H]3O[B-]4(O[C@H]32)O[C@@H]2[C@H](O4)[C@@H](CO)O[C@H]2N2CNC(N)=NC2=O)CN1.[Na+]` (stereo partly specified), for which the ILS with L1210 [1] stood at 80%. For the same compound, in the assay on L1210 [2], the Activity is listed as -1.5 g.
For `NC1=NC(=O)N([C@@H]2O[C@H](CO)[C@@H](O)[C@H]2O)CN1` [listing 1 of 2 here], the result in the assay with L1210 [3] and in the assay with L1210 [4] was inactive. Further, in the assay on L1210 [5], the outcome was Active.
Consider `NC1=NC(=O)N([C@@H]2O[C@H](CO)[C@@H](O)[C@H]2O)CN1` [listing 2 of 2 here], for which, in the assay with L1210 [6], the Activity was -3.2 g. Also, the ILS in the assay on L1210 [7] is 86%.
As to `NC(N)=NC(=O)N[C@@H]1O[C@H](CO)[C@@H](O)[C@H]1O`, the ILS with L1210 [1] is listed as 0%. In addition, the Activity in the assay on L1210 [2] was -2.2 g.
The like results for `Cl.NC1=NC(=O)NCN1` were, in that order, 0% and 1 g.
